Assay results reported in ChEMBL document CHEMBL4382267, “Fusaristatin C, a Cyclic Lipodepsipeptide from Pithomyces sp. RKDO 1698” (J Nat Prod, 2018).
The source made the active and inactive calls. The rule behind the calls is not given here.

How the values were obtained:
HCT-116 = assay: Cytotoxicity against human HCT116 cells measured after 24 hrs by alamar blue assay; assay type: functional, cell-based
Pseudomonas aeruginosa = assay: Antimicrobial activity against Pseudomonas aeruginosa ATCC 14210 at 265 uM after 22 hrs by microbroth dilution method; assay type: functional, organism-based
Outline: (§1)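 Microbroth dilution assay. The top concentration tested was 128 μg/mL, equal to 265 μM.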

Enterococcus faecium = assay: Antimicrobial activity against vancomycin-resistant Enterococcus faecium EF379 at 265 uM after 22 hrs by microbroth dilution method; assay type: functional, organism-based
Outline: (§2)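 Microbroth dilution susceptibility test; compound tested up to a highest concentration of 128 μg/mL (265 μM).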

Homo sapiens = species: Homo sapiens; assay: Cytotoxicity against human HTB-26 cells measured after 24 hrs by alamar blue assay; assay type: functional, cell-based
Proteus vulgaris = assay: Antimicrobial activity against Proteus vulgaris ATCC 12454 at 265 uM after 22 hrs by microbroth dilution method; assay type: functional, organism-based; outline: as §1
Staphylococcus warneri = assay: Antimicrobial activity against Staphylococcus warneri ATCC 17917 at 265 uM after 22 hrs by microbroth dilution method; assay type: functional, organism-based; outline: as §1
MCF7 = assay: Cytotoxicity against human MCF7 cells measured after 24 hrs by alamar blue assay; assay type: functional, cell-based
[1] = Cytotoxicity against HEKa cells measured after 24 hrs by alamar blue assay; assay type: cell-based; conditions: human
BJ = assay: Cytotoxicity against human BJ cells measured after 24 hrs by alamar blue assay; assay type: cell-based
Candida albicans = assay: Antimicrobial activity against Candida albicans ATCC 14035 at 265 uM after 22 hrs by microbroth dilution method; assay type: functional, organism-based; outline: as §1
[2] = system: Mycobacterium tuberculosis; assay: Antimicrobial activity against Mycobacterium tuberculosis ATCC 25177 at 265 uM after 4 days by microplate alamar blue assay; assay type: functional, organism-based; conditions: H37Ra
Vero = assay: Cytotoxicity against African green monkey Vero cells measured after 24 hrs by alamar blue assay; assay type: cell-based; conditions: chlorocebus sabaeus
Staphylococcus aureus = assay: Antimicrobial activity against methicillin resistant Staphylococcus aureus ATCC 33591 at 265 uM after 22 hrs by microbroth dilution method; assay type: functional, organism-based; outline: as §2

Compound: C=C1NC(=O)[C@H](C)[C@H](CCCCCCCC(C)CCC)OC(=O)[C@H](CO)NC(=O)CCNC1=O (stereo partly drawn)
- Activity (HCT-116): inactive
- Activity (Pseudomonas aeruginosa): inactive
- Activity (Enterococcus faecium): inactive
- Activity (Homo sapiens): inactive
- Activity (Proteus vulgaris): inactive
- Activity (Staphylococcus warneri): inactive
- Activity (MCF7): inactive
- Activity [1]: Non-Toxic
- Activity (BJ): Non-Toxic
- Activity (Candida albicans): inactive
- Activity [2]: inactive
- Activity (Vero): Non-Toxic
- Activity (Staphylococcus aureus): inactive
